Test results from ChEMBL document CHEMBL1130141, “Mapping the peripheral benzodiazepine receptor binding site by conformationally restrained derivatives of 1-(2-chlorophenyl)-N-methyl-N-(1-methylpropyl)-3- isoquinolinecarboxamide (PK11195)” (J Med Chem, 1997).
Active and inactive are the calls of the source. No cut-off for these calls is given here.

Experiments:
Translocator protein [1] = target: T1, Translocator protein (Rattus norvegicus, UniProt P16257); experiment: In vitro displacement of [3H]PK11195 from the peripheral benzodiazepine receptor (PBR) in rat cortex
Translocator protein [2] = target: T1, Translocator protein; experiment: In vitro binding affinity (pIC50) was tested against peripheral benzodiazepine receptor (PBR) in rat.
[3] = target: Translocator protein (Rattus norvegicus) (UniProt P16257); experiment: In vitro binding affinity (pIC50) for peripheral benzodiazepine receptor (PBR) in rat (inactive)
Method in brief: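 Male CD rat cerebral cortex, stored at -80°C, homogenized in ice-cold 50 mM PBS pH 7.4 with 100 mM NaCl and washed by centrifugation. Membranes used at 2.3 mg tissue per sample with 1 nM [3H]PK11195 for 120 min at 4°C, then filtered on GF/B and counted by scintillation. Nonspecific binding defined with 1 µM PK11195. IC50 from curve fitting of 6 concentrations.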

T1 sequence (P16257 whole entry, looked up): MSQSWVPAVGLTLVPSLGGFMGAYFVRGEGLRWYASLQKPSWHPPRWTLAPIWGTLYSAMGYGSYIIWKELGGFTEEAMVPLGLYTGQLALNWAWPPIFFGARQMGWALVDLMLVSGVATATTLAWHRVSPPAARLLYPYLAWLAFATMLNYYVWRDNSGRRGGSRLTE
Translocator protein (Rattus norvegicus), sequence (P16257 whole entry, looked up): as above

Structure (SMILES) | IC50 (Translocator protein [1]) [nM] | IC50 (Translocator protein [2]) [nM] | Log IC50 [3]
Cc1c(C(=O)N(C)Cc2ccc(Cl)cc2)nc2ccccc2c1-c1ccccc1F | 3.4 | 3.39 | 
CCC(C)N1Cc2c(nc3ccccc3c2-c2ccccc2)C1=O (stereo not given) | > 10000 |  | inactive
CCC(C)N1CCCc2c(nc3ccccc3c2-c2ccccc2)C1=O (stereo not given) | 1200 | 1200 | 
CCC(C)N(C)C(=O)c1nc(-c2ccccc2)c2ccccc2c1C (stereo not given) | 11 | 11.2 | 
Cc1c(C(=O)NCc2ccc(Cl)cc2)nc2ccccc2c1-c1ccccc1F | 270 | 269 | 
CCC(C)NC(=O)c1nc(-c2ccccc2)c2ccccc2c1C (stereo not given) | 550 | 550 | 
CCC(C)N(C)C(=O)c1nc2ccccc2c(-c2ccccc2F)c1C (stereo not given) | 2.9 | 2.88 | 
Cc1c(C(=O)N(C)Cc2ccc(Cl)cc2)nc2ccccc2c1-c1ccccc1 | 9.8 | 9.77 | 
Cc1c(C(=O)N(C)c2ccc(Cl)cc2)nc2ccccc2c1-c1ccccc1 | 6.4 | 6.46 | 
Cc1c(C(=O)NCc2ccc(Cl)cc2)nc2ccccc2c1-c1ccccc1 | 1700 | 1700 | 
COc1ccc(N(C)C(=O)c2nc3ccccc3c(-c3ccccc3)c2C)cc1 | 8.8 | 8.71 | 
CCC(C)N(C)C(=O)c1nc2ccccc2c(-c2ccccc2)c1C (stereo not given) | 2.1 | 2.09 | 
CN1CCCc2c(nc3ccccc3c2-c2ccccc2)C1=O | > 10000 |  | 
CCC(C)NC(=O)c1nc2ccccc2c(-c2ccccc2)c1C (stereo not given) | 230 | 229 | 
CN(Cc1ccccc1)C(=O)c1nc2ccccc2c2c1CCc1ccccc1-2 | 8.9 | 8.91 | 
CCC(C)NC(=O)c1nc2ccccc2c(-c2ccccc2F)c1C (stereo not given) | 13 | 12.9 | 
CCC(C)N1Cc2c(nc3ccccc3c2-c2ccccc2F)C1=O (stereo not given) | > 10000 |  | 

The next lines start with the values.

IC50 (Translocator protein [1]) [nM] | IC50 (Translocator protein [2]) [nM] | Log IC50 [3] | Structure (SMILES)
810 | 813 |  | CCCCC1c2c(nc3ccccc3c2-c2ccccc2)C(=O)N1Cc1ccccc1 (stereo not given)
780 | 794 |  | CCC(C)N1CCCc2c(nc(-c3ccccc3)c3ccccc23)C1=O (stereo not given)
3.1 | 3.09 |  | Cc1c(C(=O)N(C)Cc2ccccc2)nc(-c2ccccc2)c2ccccc12
> 10000 |  |  | O=C1c2nc3ccccc3c(-c3ccccc3)c2CN1Cc1ccccc1
480 | 479 |  | O=C1c2nc(-c3ccccc3)c3ccccc3c2CN1Cc1ccccc1
620 | 617 |  | CCC(C)N1Cc2c(nc(-c3ccccc3)c3ccccc23)C1=O (stereo not given)
170 | 170 |  | O=C1c2nc3ccccc3c(-c3ccccc3)c2CCCN1Cc1ccccc1
490 | 490 |  | CCC(C)N1CC=Cc2c(nc(-c3ccccc3)c3ccccc23)C1=O (stereo not given)
45 | 45.7 |  | O=C1c2nc(-c3ccccc3)c3ccccc3c2C=CCN1Cc1ccccc1
2.1 | 2.09 |  | Cc1c(C(=O)N(C)Cc2ccccc2)nc2ccccc2c1-c1ccccc1
10 | 10 |  | CN(Cc1ccccc1)C(=O)c1nc2ccccc2c2c1OCCc1ccccc1-2
1200 | 1200 |  | Cc1c(C(=O)NCc2ccccc2)nc2ccccc2c1-c1ccccc1
